# Legend:
# [1] = target: DNA topoisomerase 2-alpha (Homo sapiens) (UniProt P11388); assay: Inhibition of full-length human recombinant topoisomerase 2-alpha mediated relaxation and cleavage of supercoiled pBR322 plasmid DNA to linear DNA by ethidium bromide staining based gel electrophoresis assay
# Summary of the method: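 Recombinant full-length human topoisomerase IIα with supercoiled pBR322 DNA at 37 °C. Components mixed on ice before drug addition. Complexes trapped with SDS; products run on ethidium bromide gels. Linear DNA identified against a HindIII-linearized marker; repeated on three days.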
# MCF7 = assay: Cytotoxicity against human MCF7 cells assessed as cell growth at 50 uM by SRB assay; format: functional; conditions: read-out: Activity
# CCRF-CEM = assay: Cytotoxicity against human CCRF-CEM cells by SRB assay; format: functional
# HCT-116 = assay: Cytotoxicity against human HCT116 cells by SRB assay; format: functional
# Summary of the method: (§1)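 Measured in the NCI-60 human tumour cell line panel using five-dose testing. Growth was recorded at each dose for each cell line, and a GI50 was derived for each line.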
# HCT-15 [2] = assay: Cytotoxicity against human HCT15 cells by SRB assay; format: functional; summary of the method: as §1
# SNB-75 = assay: Cytotoxicity against human SNB75 cells by SRB assay; format: functional
# Summary of the method: (§2)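 NCI-60 panel screen; 5-dose testing giving GI50 per cell line, plus a single 10 µM one-dose test. Method details not given beyond the NCI screen.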
# LOX IMVI = assay: Cytotoxicity against human LOXIMVI cells by SRB assay; format: functional; summary of the method: as §2
# SK-MEL-2 [3] = assay: Cytotoxicity against human SK-MEL-2 cells by SRB assay; format: functional; summary of the method: as §2
# RPMI-8226 [4] = assay: Cytotoxicity against human RPMI8226 cells assessed as cell growth at 0.005 uM by SRB assay; format: functional; conditions: read-out: Activity
# HOP-62 = assay: Cytotoxicity against human HOP62 cells assessed as cell growth at 0.005 uM by SRB assay; format: functional; conditions: read-out: Activity; summary of the method: as §1
# HOP-92 = assay: Cytotoxicity against human HOP92 cells assessed as cell growth at 0.005 uM by SRB assay; format: functional; conditions: read-out: Activity; summary of the method: as §1
# SW-620 = assay: Cytotoxicity against human SW620 cells assessed as cell growth at 0.005 uM by SRB assay; format: functional; conditions: read-out: Activity
# SNB-19 = assay: Cytotoxicity against human SNB19 cells assessed as cell growth at 0.005 uM by SRB assay; format: functional; conditions: read-out: Activity
# SK-MEL-2 [5] = assay: Cytotoxicity against human SK-MEL-2 cells assessed as cell growth at 0.005 uM by SRB assay; format: functional; conditions: read-out: Activity
# UACC-257 [6] = assay: Cytotoxicity against human UACC257 cells assessed as cell growth at 0.005 uM by SRB assay; format: functional; conditions: read-out: Activity
# IGROV-1 = assay: Cytotoxicity against human IGROV1 cells assessed as cell growth at 0.005 uM by SRB assay; format: functional; conditions: read-out: Activity; summary of the method: as §1
# OVCAR-3 = assay: Cytotoxicity against human OVCAR3 cells assessed as cell growth at 0.005 uM by SRB assay; format: functional; conditions: read-out: Activity
# OVCAR-5 = assay: Cytotoxicity against human OVCAR5 cells assessed as cell growth at 0.005 uM by SRB assay; format: functional; conditions: read-out: Activity
# A498 = assay: Cytotoxicity against human A498 cells assessed as cell growth at 0.005 uM by SRB assay; format: functional; conditions: read-out: Activity
# SN12C = assay: Cytotoxicity against human SN12C cells assessed as cell growth at 0.005 uM by SRB assay; format: functional; conditions: read-out: Activity
# TK-10 [7] = assay: Cytotoxicity against human TK10 cells assessed as cell growth at 0.005 uM by SRB assay; format: functional; conditions: read-out: Activity
# PC-3 = assay: Cytotoxicity against human PC3 cells assessed as cell growth at 0.005 uM by SRB assay; format: functional; conditions: read-out: Activity
# MDA-MB-468 = assay: Cytotoxicity against human MDA-MB-468 cells assessed as cell growth at 0.005 uM by SRB assay; format: functional; conditions: read-out: Activity
# NCI-H322M = assay: Cytotoxicity against human NCI-H322M cells assessed as cell growth at 0.05 uM by SRB assay; format: functional; conditions: read-out: Activity
# SF-539 [8] = assay: Cytotoxicity against human SF539 cells assessed as cell growth at 0.05 uM by SRB assay; format: functional; conditions: read-out: Activity
# U-251 = assay: Cytotoxicity against human U251 cells assessed as cell growth at 0.05 uM by SRB assay; format: functional; conditions: read-out: Activity
# [9] = Cytotoxicity against human NCI-ADR-RES cells assessed as cell growth at 0.05 uM by SRB assay; format: functional; conditions: read-out: Activity
# UO-31 = assay: Cytotoxicity against human UO31 cells assessed as cell growth at 0.05 uM by SRB assay; format: functional; conditions: read-out: Activity
# [10] = Cytotoxicity against human Hs578T cells assessed as cell growth at 0.05 uM by SRB assay; format: functional; conditions: Hs-578T, read-out: Activity; summary of the method: as §1
# HL-60(TB) = assay: Cytotoxicity against human HL-60(TB) cells assessed as cell growth at 0.5 uM by SRB assay; format: functional; conditions: read-out: Activity; summary of the method: as §1
# NCI-H226 [11] = assay: Cytotoxicity against human NCI-H226 cells assessed as cell growth at 0.5 uM by SRB assay; format: functional; conditions: read-out: Activity
# HCT-15 [12] = assay: Cytotoxicity against human HCT15 cells assessed as cell growth at 0.5 uM by SRB assay; format: functional; conditions: read-out: Activity; summary of the method: as §1
# TK-10 [13] = assay: Cytotoxicity against human TK10 cells assessed as cell growth at 0.5 uM by SRB assay; format: functional; conditions: read-out: Activity
# MDA-MB-231 = assay: Cytotoxicity against human MDA-MB-231/ATCC cells assessed as cell growth at 0.5 uM by SRB assay; format: functional; conditions: read-out: Activity
# RPMI-8226 [14] = assay: Cytotoxicity against human RPMI8226 cells assessed as cell growth at 5 uM by SRB assay; format: functional; conditions: read-out: Activity
# SR = assay: Cytotoxicity against human SR cells assessed as cell growth at 5 uM by SRB assay; format: functional; conditions: read-out: Activity
# NCI-H226 [15] = assay: Cytotoxicity against human NCI-H226 cells assessed as cell growth at 5 uM by SRB assay; format: functional; conditions: read-out: Activity
# SF-539 [16] = assay: Cytotoxicity against human SF539 cells assessed as cell growth at 5 uM by SRB assay; format: functional; conditions: read-out: Activity
# M14 = assay: Cytotoxicity against human M14 cells assessed as cell growth at 5 uM by SRB assay; format: functional; conditions: read-out: Activity
# SK-MEL-2 [17] = assay: Cytotoxicity against human SK-MEL-2 cells assessed as cell growth at 5 uM by SRB assay; format: functional; conditions: read-out: Activity
# UACC-257 [18] = assay: Cytotoxicity against human UACC257 cells assessed as cell growth at 5 uM by SRB assay; format: functional; conditions: read-out: Activity
# [19] = read-out: LC50 (the source's name)
# [20] = read-out: pLC50 (the source's name) (converted)
# DNA topoisomerase 2-alpha (Homo sapiens), sequence (P11388 whole entry): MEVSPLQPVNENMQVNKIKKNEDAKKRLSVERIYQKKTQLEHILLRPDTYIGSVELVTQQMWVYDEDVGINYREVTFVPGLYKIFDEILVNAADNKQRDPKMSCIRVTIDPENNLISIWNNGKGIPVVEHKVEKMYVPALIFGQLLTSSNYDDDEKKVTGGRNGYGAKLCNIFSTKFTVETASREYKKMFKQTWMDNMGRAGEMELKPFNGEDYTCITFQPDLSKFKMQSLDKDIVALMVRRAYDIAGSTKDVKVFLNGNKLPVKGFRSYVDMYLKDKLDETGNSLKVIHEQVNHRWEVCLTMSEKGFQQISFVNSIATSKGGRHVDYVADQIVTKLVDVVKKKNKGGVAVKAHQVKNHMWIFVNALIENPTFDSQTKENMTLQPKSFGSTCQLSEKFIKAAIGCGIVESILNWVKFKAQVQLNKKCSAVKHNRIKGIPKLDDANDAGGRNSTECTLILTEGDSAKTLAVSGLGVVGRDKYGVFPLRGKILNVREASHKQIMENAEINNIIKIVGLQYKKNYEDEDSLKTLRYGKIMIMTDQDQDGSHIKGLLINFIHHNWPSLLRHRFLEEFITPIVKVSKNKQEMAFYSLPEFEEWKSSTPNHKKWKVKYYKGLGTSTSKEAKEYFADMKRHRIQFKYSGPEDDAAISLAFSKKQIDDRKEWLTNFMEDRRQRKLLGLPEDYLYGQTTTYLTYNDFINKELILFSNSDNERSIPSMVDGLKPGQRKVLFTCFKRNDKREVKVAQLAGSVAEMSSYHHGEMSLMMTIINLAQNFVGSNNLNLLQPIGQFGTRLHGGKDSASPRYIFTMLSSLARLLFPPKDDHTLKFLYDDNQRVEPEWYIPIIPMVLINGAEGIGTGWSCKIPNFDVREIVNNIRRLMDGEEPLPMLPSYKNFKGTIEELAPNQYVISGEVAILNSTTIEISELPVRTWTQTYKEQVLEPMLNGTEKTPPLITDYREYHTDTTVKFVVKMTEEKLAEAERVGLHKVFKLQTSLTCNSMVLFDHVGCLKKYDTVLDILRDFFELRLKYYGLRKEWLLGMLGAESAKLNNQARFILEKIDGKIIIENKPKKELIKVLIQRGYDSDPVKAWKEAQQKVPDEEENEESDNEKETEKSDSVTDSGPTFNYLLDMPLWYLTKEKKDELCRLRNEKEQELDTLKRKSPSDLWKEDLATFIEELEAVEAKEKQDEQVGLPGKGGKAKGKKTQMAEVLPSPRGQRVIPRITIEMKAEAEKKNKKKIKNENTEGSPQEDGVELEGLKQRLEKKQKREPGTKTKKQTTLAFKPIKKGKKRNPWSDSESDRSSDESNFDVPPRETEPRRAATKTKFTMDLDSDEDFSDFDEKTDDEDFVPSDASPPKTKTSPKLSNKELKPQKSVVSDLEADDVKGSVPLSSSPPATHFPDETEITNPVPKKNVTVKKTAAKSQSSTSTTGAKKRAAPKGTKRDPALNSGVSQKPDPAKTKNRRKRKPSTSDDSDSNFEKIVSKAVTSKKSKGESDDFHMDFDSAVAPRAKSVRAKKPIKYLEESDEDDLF
structure (smiles),measurement,setting,value
COc1cc([C@@H]2c3cc4c(cc3[C@@H](NC(=O)CN3CCN(CCCCCCCCCCN5CCN(CC(=O)N[C@@H]6c7cc8c(cc7[C@@H](c7cc(OC)c(O)c(OC)c7)[C@H]7C(=O)OC[C@@H]76)OCO8)CC5)CC3)[C@H]3COC(=O)[C@H]23)OCO4)cc(OC)c1O,Effect on topoisomerase 2-alpha DNA cleavage (qualitative),[1],Dose-dependent effect
same,growth at 50 µM,MCF7,-60%
same,GI50,CCRF-CEM; read-out: GI50,0.0809 µM
same,CC50,CCRF-CEM; [19],> 50 µM
same,GI50,CCRF-CEM; read-out: pGI50 (converted),0.0813 µM
same,CC50,CCRF-CEM; [20],> 50.1 µM
same,GI50,HCT-116; read-out: GI50,1 µM
same,CC50,HCT-116; [19],46.5 µM
same,TGI,HCT-116; read-out: TGI,3.46 µM
same,GI50,HCT-116; read-out: pGI50 (converted),1 µM
same,CC50,HCT-116; [20],46.8 µM
same,TGI,HCT-116; read-out: pTGI (converted),3.47 µM
same,GI50,HCT-15 [2]; read-out: GI50,0.359 µM
same,CC50,HCT-15 [2]; [19],3.39 µM
same,TGI,HCT-15 [2]; read-out: TGI,1.24 µM
same,GI50,HCT-15 [2]; read-out: pGI50 (converted),0.363 µM
same,CC50,HCT-15 [2]; [20],3.39 µM
same,TGI,HCT-15 [2]; read-out: pTGI (converted),1.23 µM
same,GI50,SNB-75; read-out: GI50,0.228 µM
same,CC50,SNB-75; [19],> 50 µM
same,TGI,SNB-75; read-out: TGI,2.75 µM
same,GI50,SNB-75; read-out: pGI50 (converted),0.229 µM
same,CC50,SNB-75; [20],> 50.1 µM
same,TGI,SNB-75; read-out: pTGI (converted),2.75 µM
same,GI50,LOX IMVI; read-out: GI50,0.0731 µM
same,GI50,LOX IMVI; read-out: pGI50 (converted),0.0724 µM
same,GI50,SK-MEL-2 [3]; read-out: GI50,3.96 µM
same,CC50,SK-MEL-2 [3]; [19],41 µM
same,TGI,SK-MEL-2 [3]; read-out: TGI,13.9 µM
same,GI50,SK-MEL-2 [3]; read-out: pGI50 (converted),3.98 µM
same,CC50,SK-MEL-2 [3]; [20],40.7 µM
same,TGI,SK-MEL-2 [3]; read-out: pTGI (converted),13.8 µM
same,growth at 0.005 µM,RPMI-8226 [4],89%
same,growth at 0.005 µM,HOP-62,88%
same,growth at 0.005 µM,HOP-92,91%
same,growth at 0.005 µM,SW-620,92%
same,growth at 0.005 µM,SNB-19,99%
same,growth at 0.005 µM,SK-MEL-2 [5],99%
same,growth at 0.005 µM,UACC-257 [6],96%
same,growth at 0.005 µM,IGROV-1,90%
same,growth at 0.005 µM,OVCAR-3,100%
same,growth at 0.005 µM,OVCAR-5,95%
same,growth at 0.005 µM,A498,73%
same,growth at 0.005 µM,SN12C,94%
same,growth at 0.005 µM,TK-10 [7],93%
same,growth at 0.005 µM,PC-3,99%
same,growth at 0.005 µM,MDA-MB-468,95%
same,growth at 0.05 µM,NCI-H322M,92%
same,growth at 0.05 µM,SF-539 [8],74%
same,growth at 0.05 µM,U-251,69%
same,growth at 0.05 µM,[9],97%
same,growth at 0.05 µM,UO-31,85%
same,growth at 0.05 µM,[10],95%
same,growth at 0.5 µM,HL-60(TB),15%
same,growth at 0.5 µM,NCI-H226 [11],49%
same,growth at 0.5 µM,HCT-15 [12],45%
same,growth at 0.5 µM,TK-10 [13],96%
same,growth at 0.5 µM,MDA-MB-231,87%
same,growth at 5 µM,RPMI-8226 [14],-15%
same,growth at 5 µM,SR,-26%
same,growth at 5 µM,NCI-H226 [15],35%
same,growth at 5 µM,SF-539 [16],-88%
same,growth at 5 µM,M14,-36%
same,growth at 5 µM,SK-MEL-2 [17],47%
same,growth at 5 µM,UACC-257 [18],-97%

# — ChEMBL document CHEMBL3588757, “Structure-based design, synthesis and biological testing of piperazine-linked bis-epipodophyllotoxin etoposide analogs” (Bioorg Med Chem, 2015)
